# The list is not random: actives were taken first. Their share in the collection is about 3.5%.
# RGS4 block: human RGS4 inhibition | HEK293 M3R/RGS4 inducible, Fluo-4 calcium flux; active compounds read high; triggered by carbachol at its EC20 | AID 463165 | 310,000 compounds, 0.45% hits | B-score at 10 µM | P49798;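 active means B-score, a plate-corrected calcium signal, over three deviations above library mean, with baseline fluorescence within five deviations of library mean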;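 further: RGS4 expression induced by doxycycline in cells with stable M3 receptor; B-score is computed from the integrated fluorescence ratio over baseline after carbachol; higher B-score means a larger calcium signal and so more RGS4 inhibition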
# Target sequence (P49798 whole entry, looked up): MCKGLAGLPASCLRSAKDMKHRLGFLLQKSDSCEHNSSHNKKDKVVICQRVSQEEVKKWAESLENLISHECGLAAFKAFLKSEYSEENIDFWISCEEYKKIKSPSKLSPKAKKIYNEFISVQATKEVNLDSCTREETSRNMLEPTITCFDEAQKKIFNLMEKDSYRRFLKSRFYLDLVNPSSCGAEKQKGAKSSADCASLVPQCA
# MrgX1 ag: agonists of human MrgX1 receptor | B-score at 10 µM | 310,000 compounds, 0.44% hits | Q96LB2 | MrgX1-HEK293 cells, Fluo-4 calcium fluorescence, agonist mode; active compounds read high;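 active means calcium response B-score plate-corrected fluorescence ratio at least 3 library SD, with starting fluorescence B-score inside 5 SD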
# Target sequence (Q96LB2 whole entry, looked up): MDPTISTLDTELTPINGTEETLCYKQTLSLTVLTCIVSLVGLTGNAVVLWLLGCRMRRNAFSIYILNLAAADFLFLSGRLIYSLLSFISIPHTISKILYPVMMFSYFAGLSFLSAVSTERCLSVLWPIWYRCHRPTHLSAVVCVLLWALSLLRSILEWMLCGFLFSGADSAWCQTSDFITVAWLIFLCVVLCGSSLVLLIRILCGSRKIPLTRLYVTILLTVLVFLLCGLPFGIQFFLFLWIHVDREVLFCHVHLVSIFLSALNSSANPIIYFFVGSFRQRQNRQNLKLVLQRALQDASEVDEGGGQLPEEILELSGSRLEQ
#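 times = overnight plating, then 30 min 37 °C plus 30 min room-temperature dye loading | assay system = stable human MrgX1 HEK293 cell line | input = fifteen thousand cells per well | signal = kinetic calcium dye fluorescence, Fluo-4 NW | dosing = compound delivered in addition one of three | read-out = B-scored fluorescence response ratio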
# MrgX1 antagonist: human MrgX1 receptor antagonism, primary screen. B-score at 10 µM. MRGX1-HEK293 calcium flux, Fluo-4, BAM8-22 antagonism; active compounds read low. Q96LB2. 310,000 compounds, 1.3% hits. AID 588676;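 active means calcium-response B-score plate-corrected more than 3 library SD below zero, starting fluorescence within 5 deviations, no agonist response on first addition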;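 further: peak minus trough fluorescence over baseline after final BAM8-22 challenge near maximal dose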
# RGS4 pot: potentiators or activators of RGS4; B-score at 10 µM; HEK293 M3R/inducible RGS4, carbachol calcium flux Fluo4; active compounds read low; 310,000 compounds, 0.92% hits;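 active means B-score of the integrated calcium signal more than 4 SD below the library mean, with starting fluorescence not abnormally high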;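 further: negative B-score means reduced calcium response which marks RGS4 activation or potentiation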
#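 Material: M3R-expressing HEK293 line, RGS4 induced by doxycycline | Schedule: Overnight RGS4 induction, 30 min dye load 37 °C, 20 min compound RT | Measured by: Fluo4 fluorescence kinetic imaging of calcium | Read-out: Integrated calcium ratio converted to B score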
# MrgX1 PAM: allosterically activates human MrgX1 receptor signaling; Q96LB2; MrgX1-HEK293, Fluo-4 calcium flux, FDSS; active compounds read high; B-score at 10 µM; 310,000 compounds, 0.63% hits;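 active means plate-corrected calcium response at least 3 library SD above typical, normal starting fluorescence, not activating the receptor alone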;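 further: compound read alongside a low EC10 to EC30 dose of BAM8-22 agonist; peak minus trough fluorescence over baseline measured at the second addition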
# MrgX1 antag conf: reconfirmed antagonist of human MrgX1 receptor signaling | remaining BAM8-22 calcium response % of control (active compounds read low), % at 10 µM | MrgX1-HEK293, BAM8-22 calcium flux, Fluo-4; active compounds read low | 2,300 compounds, 19% hits | AID 602420 | shares compounds with MrgX1 antagonist;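 active means remaining agonist calcium response no higher than 100% minus 3 SD of agonist-only control wells, with starting fluorescence near control levels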;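 further: agonist BAM8-22 given at a near maximal EC90 to ECmax level; peak minus minimum fluorescence divided by baseline after agonist addition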
# HEK293 Ca flux: counter-screen for MrgX1 antagonists: effect in parental HEK293 cells | 4,000 compounds, 2% hits | Fluo-4 calcium fluorescence, FDSS | shares compounds with MrgX1 antagonist | fluorescence ratio F(max-min)/F0 at 10 µM;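 active means duplicate-averaged calcium fluorescence ratio at least three times the standard deviation of buffer wells, a nonspecific response in parental cells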
# HEK293 Ca counter: MrgX1 allosteric activator counter-screen hit in parental HEK293 cells; parental HEK293 calcium flux, Fluo-4 fluorescence ratio; active compounds read high; fluorescence ratio F(max-min)/F0 at 10 µM; AID 624114; shares compounds with MrgX1 antagonist; 4,000 compounds, 0.4% hits;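 active means calcium fluorescence ratio, averaged over duplicates, at least 3 SD of the buffer-well ratio, meaning a nonspecific response in receptor-free cells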;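 further: untransfected parental HEK293 lacking MrgX1 used as counterscreen for MrgX1 allosteric activators; fluorescence change taken during the second addition on a kinetic imager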
# HEK293 Ca cntr2: MrgX1 activator counter-screen hit in parental HEK293 cells. shares compounds with MrgX1 antagonist. Fluo-4 calcium fluorescence (FDSS); active compounds read high. fluorescence ratio F(max-min)/F0 at 10 µM. 4,000 compounds, 8.7% hits;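 active means calcium fluorescence ratio at least three times the spread of buffer wells, meaning a non-specific response in parental cells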
# The depositor's hits bear a star; i = inactive; . = not tested or not shown.
SMILES,RGS4 block,MrgX1 ag,MrgX1 antagonist,RGS4 pot,MrgX1 PAM,MrgX1 antag conf,HEK293 Ca flux,HEK293 Ca counter,HEK293 Ca cntr2
COc1cc2c(cc1OC)C(C)N(C(=O)c1cc(C)on1)CC2 (stereo unspecified),i,i,-6.3*,i,i,85%*,i,i,i
CN(C)c1ccnc2sc3c(=O)n(-c4ccccc4)cnc3c12,i,i,-4.6*,i,i,i,i,i,i
CCCCn1c(SCC(=O)N2CCOCC2)nnc1-c1ccoc1C,i,i,i,i,i,.,.,.,.
CC1CC1C(=O)N(C)CC(=O)Nc1cccc(F)c1 (stereo unspecified),i,i,i,i,i,.,.,.,.
Cc1sc(NC(=O)c2sc3nc4c(C)cccc4cc3c2N)c(C#N)c1C,i,i,-6.2*,i,i,60%*,i,i,i
O=C(NCCc1ccccn1)c1cc2ccccc2o1,i,i,i,i,i,.,.,.,.
COc1cccc(CN2CC(C(=O)NCCCn3ccnc3C)CCC2=O)c1 (stereo unspecified),i,i,i,i,i,.,.,.,.
COc1ccc(/C=C/C(=O)C(C)(C)C)cc1OC,i,i,i,i,i,.,.,.,.
CCn1c(C)c(C(C)=O)c(N2CCN(c3ccccc3)CC2)nc1=S,i,i,-8.9*,i,i,i,i,i,i
CN(C)/C=C1/N=C(c2ccccc2)OC1=O,i,i,i,i,i,.,.,.,.
Cc1ccc(NC(=O)Cc2ccc(-c3ccccc3)cc2)nc1,i,i,-8.1*,i,i,i,i,i,i
O=C(CN1C(=O)C2C3c4ccccc4C(c4ccccc43)C2C1=O)N1CCOCC1 (stereo unspecified),i,i,-5.2*,i,i,i,i,i,i
COC(=O)/C=C/c1cnc[nH]1,i,i,i,i,i,.,.,.,.
Cn1c(SCC(=O)c2c(N)n(C)c(=O)n(C)c2=O)nnc1-c1ccccc1F,i,i,-5.2*,i,i,i,i,i,i
CC(CCc1ccccc1)N1CCN(C)CC1 (stereo unspecified),i,i,i,i,i,.,.,.,.
CCOc1ccc(-c2c(C(=O)N/N=C/c3ccsc3)nnn2-c2nonc2N)cc1,i,i,i,i,i,.,.,.,.
CCCOC(=O)C1=C(C)NC2=C(C(=O)C(C(=O)OC)C(C)C2)C1c1ccc(N(CC)CC)cc1 (stereo unspecified),i,i,-7.8*,i,i,i,i,i,i
Nc1nonc1-c1noc(N2CCCCC2)n1,i,i,-5.5*,i,i,85%*,i,i,i
CCC1Sc2ccccc2N(CC(=O)NC2CC2)C1=O (stereo unspecified),i,i,-7*,i,i,i,i,i,i
O=C(NC(=S)NNC(=O)c1ccccc1O)c1ccc([N+](=O)[O-])cc1,i,i,i,i,i,.,.,.,.
COC(=O)C(Cc1ccccc1)NC(=O)c1cc(=O)[nH]c2ccccc12 (stereo unspecified),i,i,-4.7*,i,i,i,i,i,i
Cc1cc(C(=O)CSc2nnc(Cc3ccccc3)o2)c(C)n1Cc1ccc2c(c1)OCO2,i,i,-7.5*,i,i,i,i,i,i
CN(C)c1cc(Nc2ccc(O)cc2)c([N+](=O)[O-])c2nonc12,i,i,i,i,i,.,.,.,.
COCCn1nnnc1CN1CCN(C(=O)c2ccco2)CC1,i,i,-6.3*,i,i,i,i,i,i

# Bioassay records as filed in PubChem.
